Reference: ChEMBL document CHEMBL2046427, “Nonhematotoxic naphthalene diimide modified by polyamine: synthesis and biological evaluation” (J Med Chem, 2012)
The source made the active and inactive calls. No cut-off for these calls is given here.

What was measured:
[1] = test system: MDA-MB-231; assay: Cytotoxicity against human MDA-MB-231 cells after 48 hrs by MTT assay; assay type: functional, cell-based; settings: MDA-MB-231, 48 h
Procedure, shortened: (§1)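 MTT conversion assay at 37 °C, 5% CO₂. […] Inhibition relative to untreated cells as 100%; IC50 by linear regression, mean of three independent experiments.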

[2] = test system: K562; assay: Cytotoxicity against human K562 cells after 48 hrs by MTT assay; assay type: functional, cell-based; settings: K562, 48 h; procedure, shortened: as §1
[3] = test system: HepG2; assay: Cytotoxicity against human HepG2 cells after 48 hrs by MTT assay; assay type: functional, cell-based; settings: HepG2, 48 h; procedure, shortened: as §1
[4] = test system: HepG2; assay: Cytotoxicity against human HepG2 cells assessed as acruement in lysosomal mass/pH after 48 hrs by fluorescence-based high-content screening assay; assay type: functional, cell-based
Procedure, shortened: (§2)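 HepG2 seeded 5 × 10³/well; after 12 h treated at 1, 5, 10, 15 and 30 μM for 48 h. Multiparameter cytotoxicity kit staining imaged by high-content screening: Hoechst 33342 for nuclear morphology, permeability dye (green nuclei) for membrane integrity, mitochondrial potential dye, and a weak-base dye for lysosomal mass/pH.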

[5] = test system: HepG2; assay: Cytotoxicity against human HepG2 cells assessed as decrease in mitochondrial membrane potential after 48 hrs by fluorescence-based high-content screening assay; assay type: functional, cell-based; procedure, shortened: as §2
[6] = test system: HepG2; assay: Cytotoxicity against human HepG2 cells assessed as mitochondrial permeability augmentation after 48 hrs by fluorescence-based high-content screening assay; assay type: functional, cell-based; procedure, shortened: as §2
[7] = test system: HepG2; assay: Cytotoxicity against human HepG2 cells assessed as cell nuclear shrinkage after 48 hrs by Hoechst 33342-based fluorescence-based high-content screening assay; assay type: functional; procedure, shortened: as §2
[8] = test system: Mus musculus; assay: Toxicity in mouse H22 cells bearing Kunming mouse assessed as change in spleen index number at 5 mg/kg, iv administered for 7 days measured on day 8 relative to vehicle treated control; assay type: organism-based; design: dose 5 mg/kg, route intravenous; settings: in vivo, 168 h
Procedure, shortened: (§3)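 Tumour-bearing mice (10 per group) dosed iv for 7 consecutive days, killed on day 8; spleen and thymus removed and weighed. Organ index (%) = (organ weight/body weight) × 100, compared with saline-treated controls.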

[9] = test system: Mus musculus; assay: Toxicity in mouse H22 cells bearing Kunming mouse assessed as decrease in white blood cells number at 5 mg/kg, iv administered for 7 days measured on day 8 relative to vehicle treated control; assay type: organism-based; design: dose 5 mg/kg, route intravenous; settings: in vivo, 168 h
Procedure, shortened: (§4)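 Tumour-bearing mice (10 per group) dosed iv for 7 consecutive days; killed on day 8. Blood and bone marrow collected; platelet, RBC, WBC and bone marrow cell counts determined with a Coulter counter. Mean SD versus saline control; Student's t test or ANOVA with q test.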

[10] = test system: Mus musculus; assay: Toxicity in mouse H22 cells bearing Kunming mouse assessed as change in thymus index number at 5 mg/kg, iv administered for 7 days measured on day 8 relative to vehicle treated control; assay type: organism-based; design: dose 5 mg/kg, route intravenous; settings: in vivo, 168 h; procedure, shortened: as §3
[11] = test system: H22; assay: Antimetastatic activity against mouse H22 cells xenografted in Kunming mouse assessed as decrease in lung metastasis focuses number at 5 mg/kg, iv administered on day 11 post-tumor injection for 7 days measured on day 18 by hematoxylin and eosin staining relative to vehicle treated control; assay type: functional, organism-based; design: dose 5 mg/kg
[12] = test system: Mus musculus; assay: Toxicity in mouse H22 cells bearing Kunming mouse assessed pathological changes in kidney at 5 mg/kg, iv administered for 7 days measured on day 8 by hematoxylin and eosin staining relative to vehicle treated control; assay type: organism-based; design: dose 5 mg/kg, route intravenous; settings: in vivo, 168 h
Procedure, shortened: (§5)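 Tumour-bearing mice dosed iv for 7 consecutive days, killed on day 8; heart, liver, kidney, brain, lung and spleen removed, fixed in 10% formaldehyde 24 h, paraffin-embedded, sectioned and H&E stained for histopathological change versus saline controls.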

[13] = test system: Mus musculus; assay: Toxicity in mouse H22 cells bearing Kunming mouse assessed as weight loss at 5 mg/kg, iv administered for 7 days measured on day 8 relative to vehicle treated control; assay type: organism-based; design: dose 5 mg/kg, route intravenous; settings: in vivo, 168 h
Procedure, shortened: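 Body weight monitored in tumour-bearing mice during 7 consecutive days of iv dosing (10 per group), as a sign of dose-limiting toxicity versus saline-treated controls; mice killed on day 8.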

[14] = test system: Mus musculus; assay: Toxicity in mouse H22 cells bearing Kunming mouse assessed pathological changes in spleen at 5 mg/kg, iv administered for 7 days measured on day 8 by hematoxylin and eosin staining relative to vehicle treated control; assay type: organism-based; design: dose 5 mg/kg, route intravenous; settings: in vivo, 168 h; procedure, shortened: as §5
[15] = test system: H22; assay: Antimetastatic activity against mouse H22 cells xenografted in Kunming mouse assessed as tumor weight at 5 mg/kg, iv administered on day 11 post-tumor injection for 7 days measured on day 18 (reference value: 0.34 +/- 0.15 g); assay type: functional
[16] = test system: Mus musculus; assay: Toxicity in mouse H22 cells bearing Kunming mouse assessed pathological changes in heart at 5 mg/kg, iv administered for 7 days measured on day 8 by hematoxylin and eosin staining relative to vehicle treated control; assay type: organism-based; design: dose 5 mg/kg, route intravenous; settings: in vivo, 168 h; procedure, shortened: as §5
[17] = test system: Mus musculus; assay: Toxicity in mouse H22 cells bearing Kunming mouse assessed pathological changes in brain at 5 mg/kg, iv administered for 7 days measured on day 8 by hematoxylin and eosin staining relative to vehicle treated control; assay type: organism-based; design: dose 5 mg/kg, route intravenous; settings: in vivo, 168 h; procedure, shortened: as §5
[18] = test system: H22; assay: Antimetastatic activity against mouse H22 cells xenografted in Kunming mouse assessed as decrease in lung metastases nodus number at 5 mg/kg, iv administered on day 11 post-tumor injection for 7 days measured on day 18 by hematoxylin and eosin staining relative to vehicle treated control; assay type: functional, organism-based; design: dose 5 mg/kg
[19] = test system: H22; assay: Antitumor activity against mouse H22 cells xenografted in Kunming mouse assessed as median survival time at 5 […], iv administered 24 hrs post-tumor injection for 7 days (reference value: 12.7 +/- 2.5 days); assay type: functional
Procedure, shortened: (§6)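 Kunming mice bearing H22 cells; iv (caudal vein) dosing or physiologic saline control started 24 h after inoculation and given for 7 consecutive days. Median survival time recorded per group; activity judged as increase in lifespan versus saline control.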

[20] = test system: Mus musculus; assay: Toxicity in mouse H22 cells bearing Kunming mouse assessed as decrease in platelet number at 5 mg/kg, iv administered for 7 days measured on day 8 relative to vehicle treated control; assay type: organism-based; design: dose 5 mg/kg, route intravenous; settings: in vivo, 168 h; procedure, shortened: as §4
[21] = test system: H22; assay: Antitumor activity against mouse H22 cells xenografted in Kunming mouse assessed as median survival time at 5 […], iv administered 24 hrs post-tumor injection for 7 days relative to vehicle treated control; assay type: functional; procedure, shortened: as §6
[22] = test system: Mus musculus; assay: Toxicity in mouse H22 cells bearing Kunming mouse assessed as decrease in red blood cells number at 5 mg/kg, iv administered for 7 days measured on day 8 relative to vehicle treated control; assay type: organism-based; design: dose 5 mg/kg, route intravenous; settings: in vivo, 168 h; procedure, shortened: as §4
[23] = test system: H22; assay: Antitumor activity against mouse H22 cells xenografted in Kunming mouse assessed as decrease in cell survival at 5 mg/kg, iv administered on day 8 post-tumor injection for 7 days measured on day 16 relative to vehicle treated control; assay type: functional, organism-based; design: dose 5 mg/kg
[24] = test system: H22; assay: Antitumor activity against mouse H22 cells xenografted in Kunming mouse assessed as tumor growth inhibition at 5 mg/kg, iv administered on day 8 post-tumor injection for 7 days measured on day 16 relative to vehicle treated control; assay type: functional; settings: read-out: GI
Procedure, shortened: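 Male Kunming mice, 5 weeks, 18−22 g, injected sc with 2 × 10⁶ H22 cells. From day 8, randomized groups got caudal vein injection (0.2 or 5 mg/kg, or physiologic saline) for 7 consecutive days. On day 16 tumours excised and weighed; inhibitory rate (%) = [(A − B)/A] × 100 using mean tumour weights of control (A) and treated (B). Tumours formalin-fixed, H&E-stained.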

[25] = test system: Mus musculus; assay: Hematotoxicity in mouse H22 cells bearing Kunming mouse assessed as decrease in bone marrow cell numbers at 5 mg/kg, iv administered for 7 days measured on day 8 relative to vehicle treated control; assay type: organism-based; design: dose 5 mg/kg, route intravenous; settings: in vivo, 168 h; procedure, shortened: as §4
[26] = test system: Mus musculus; assay: Toxicity in mouse H22 cells bearing Kunming mouse assessed pathological changes in lung at 5 mg/kg, iv administered for 7 days measured on day 8 by hematoxylin and eosin staining relative to vehicle treated control; assay type: organism-based; design: dose 5 mg/kg, route intravenous; settings: in vivo, 168 h; procedure, shortened: as §5
[27] = test system: HCT-116; assay: Cytotoxicity against human HCT116 cells after 48 hrs by MTT assay; assay type: functional, cell-based; settings: HCT-116, 48 h; procedure, shortened: as §1
[28] = test system: Mus musculus; assay: Toxicity in mouse H22 cells bearing Kunming mouse assessed pathological changes in liver at 5 mg/kg, iv administered for 7 days measured on day 8 by hematoxylin and eosin staining relative to vehicle treated control; assay type: organism-based; design: dose 5 mg/kg, route intravenous; settings: in vivo, 168 h; procedure, shortened: as §5

## NCCCCNCCCCN1C(=O)c2cccc3c(-c4ccccc4)ccc(c23)C1=O
[1]
  IC50: 19.2 µM
[2]
  IC50: 14.4 µM
[3]
  IC50: 17.1 µM

## NCCCNCCCNCCCN1C(=O)c2cccc3c(-c4ccccc4)ccc(c23)C1=O
[1]
  IC50: 14.6 µM
[2]
  IC50: 14.4 µM
[3]
  IC50: 15.6 µM

## CN(C)CCN1C(=O)c2cccc3c(-c4ccccc4)ccc(c23)C1=O
[4]
  Activity: Dose-dependent effect
[5]
  Activity: Dose-dependent effect
[1]
  IC50: 39.2 µM
[6]
  Activity: Dose-dependent effect
[7]
  Activity: Dose-dependent effect
[2]
  IC50: > 50 µM
[3]
  IC50: 37 µM

## CN(C)CCN1C(=O)c2cccc3cc(N)cc(c23)C1=O [AMONAFIDE]
[8]
  Activity: Toxic
[9]
  Activity: Toxic
[10]
  Activity: Toxic
[11]
  Activity: Active
[12]
  Activity: Non-toxic
[13]
  Activity: Toxic
[4]
  Activity: Dose-dependent effect
[5]
  Activity: Dose-dependent effect
[14]
  Activity: Non-toxic
[15]
  Activity: 0.29 g
[16]
  Activity: Non-toxic
[17]
  Activity: Non-toxic
[18]
  Activity: Active
[1]
  IC50: 42 µM
[19]
  MST: 18.9 days
[6]
  Activity: Dose-dependent effect
[7]
  Activity: Dose-dependent effect
[20]
  Activity: Toxic
[21]
  Ratio: 1.5
[22]
  Activity: Toxic
[23]
  Activity: Active
[24]
  inhibition in vivo at 5 mg/kg: 44.7%
[2]
  IC50: 31.7 µM
[25]
  Activity: Toxic
[3]
  IC50: 36 µM
[26]
  Activity: Non-toxic
[27]
  IC50: 32 µM
[28]
  Activity: Non-toxic

## NCCCNCCCNCCCN1C(=O)c2ccc3c4c(ccc(c24)C1=O)C(=O)N(CCCNCCCNCCCN)C3=O
[1]
  IC50: 18 µM
[2]
  IC50: 21.2 µM
[3]
  IC50: 48.5 µM

## NCCCNCCCCNCCCN1C(=O)c2ccc(-c3ccc4c(c3)C(=O)N(CCCNCCCCNCCCN)C4=O)cc2C1=O
[1]
  IC50: > 50 µM
[3]
  IC50: > 50 µM

## NCCCCNCCCCNCCCCN1C(=O)c2ccc3c4c(ccc(c24)C1=O)C(=O)N(CCCCNCCCCNCCCCN)C3=O
[1]
  IC50: > 50 µM
[2]
  IC50: 28 µM
[3]
  IC50: > 50 µM
